Experimental data reported in ChEMBL document CHEMBL1133641, “A new class of potential chloroquine-resistance reversal agents for Plasmodia: syntheses and biological evaluation of 1-(3'-diethylaminopropyl)-3-(substituted phenylmethylene)pyrrolidines” (2000).

Assays:
[1] = molecular target: T1, Glutathione S-transferase (Plasmodium yoelii yoelii) (UniProt Q7REH6); assay: Inhibition of Glutathione S-transferase in Plasmodium yoelii nigeriensis isolated from infected mice (Mus musculus) (oral); conditions: concentration not given here
T1 sequence (whole entry): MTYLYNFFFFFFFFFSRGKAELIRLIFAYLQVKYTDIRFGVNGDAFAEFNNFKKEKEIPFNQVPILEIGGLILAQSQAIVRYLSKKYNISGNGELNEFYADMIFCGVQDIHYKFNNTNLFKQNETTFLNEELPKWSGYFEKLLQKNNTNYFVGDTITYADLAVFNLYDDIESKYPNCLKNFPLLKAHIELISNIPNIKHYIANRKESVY
Summary of the method: (§1)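 Swiss albino mice carried P. yoelii nigeriensis tolerant to CQ up to 120 mg/kg. They received compound orally at 15 mg/kg body wt for 5 days. Parasites were then isolated from blood by density gradient centrifugation and saponin lysis, and enzyme inhibition was measured as percent inhibition.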

[2] = tested on: Plasmodium yoelii nigeriensis; assay: In Vitro inhibition of Heme Oxygenase in Cell-free parasite Plasmodium yoelii at concentration 10 uM;NI denotes nil inhibition; assay type: functional
Summary of the method: (§2)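 Heme oxygenase activity was measured as bilirubin formation in a post-mitochondrial fraction. The parasite enzyme came from cell-free P. yoelii, isolated from infected blood by density gradient centrifugation and saponin lysis. The host enzyme came from infected liver. Compounds were tested at 10–100 µM and preincubated for 10 min before the reaction was started.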

[3] = tested on: Plasmodium yoelii nigeriensis; assay: In Vitro inhibition of Heme Oxygenase in Cell-free parasite Plasmodium yoelii at concentration 100 uM;NI denotes nil inhibition; assay type: functional; summary of the method: as §2
[4] = tested on: Plasmodium yoelii nigeriensis; assay: In Vitro inhibition of Heme Oxygenase in Cell-free parasite Plasmodium yoelii at concentration 50 uM; assay type: functional; summary of the method: as §2
[5] = tested on: Plasmodium yoelii nigeriensis; assay: In Vitro inhibition of Heme Oxygenase in Cell-free parasite Plasmodium yoelii at concentration 50 uM; NI denotes nil inhibition; assay type: functional; summary of the method: as §2
[6] = tested on: Plasmodium yoelii nigeriensis; assay: Inhibition of heme oxygenase in Plasmodium yoelii nigeriensis isolated from infected mice (Mus musculus) (oral); NI denotes nil inhibition; assay type: functional, organism-based; summary of the method: as §1
[7] = tested on: Plasmodium yoelii nigeriensis; assay: In Vitro inhibition of Heme Oxygenase in Cell-free parasite Plasmodium yoelii at concentration 10 uM; assay type: functional; summary of the method: as §2
[8] = tested on: Plasmodium yoelii nigeriensis; assay: In Vitro inhibition of Heme Oxygenase in Cell-free parasite Plasmodium yoelii at concentration 100 uM; assay type: functional; summary of the method: as §2
[9] = tested on: Plasmodium yoelii nigeriensis; assay: In Vitro inhibition of Heme Oxygenase in Cell-free parasite Plasmodium yoelii at concentration 50 uM;NI denotes nil inhibition; assay type: functional; summary of the method: as §2
[10] = tested on: Plasmodium yoelii nigeriensis; assay: Inhibition of heme oxygenase in Plasmodium yoelii nigeriensis isolated from infected mice (Mus musculus) (oral); assay type: functional; summary of the method: as §1
[11] = tested on: Plasmodium yoelii nigeriensis; assay: In Vitro evaluation on percentage inhibition in Heme Oxygenase at concentration 100 (uM) of Cell-free parasite Plasmodium yoelii; assay type: functional; summary of the method: as §2

inhibition [1] [%] | Compound | NI [2] | NI [3] | inhibition [4] [%] | NI [5] | NI [6] | inhibition [7] [%] | inhibition [8] [%] | NI [9] | Inhibition [10] [%] | inhibition [11] [%]
10 | CCN(CC)CCCN1CC/C(=C\c2ccc3c(c2)OCO3)C1 | No inhibition | No inhibition | 100 | No inhibition | No inhibition | 100 | 100 |  |  | 
90 | CCN(CC)CCCN1CC/C(=C\c2ccc(OCCN3CCCC3)cc2)C1 | No inhibition | No inhibition | 100 |  |  | 100 | 100 | No inhibition | 79 | 
 | CN(C)CCCN1c2ccccc2Sc2ccc(Cl)cc21 |  |  | 85 |  |  |  |  |  |  | 100
80 | CCN(CC)CCCN1CC/C(=C\c2ccc(OC)c(OC)c2)C1 | No inhibition | No inhibition | 100 |  |  | 100 | 100 | No inhibition | 100 | 
